Assay [1] has as its target T1, Tyrosine-protein phosphatase non-receptor type 22 (Homo sapiens, UniProt Q9Y2R2).
T1 sequence (Q9Y2R2 whole entry): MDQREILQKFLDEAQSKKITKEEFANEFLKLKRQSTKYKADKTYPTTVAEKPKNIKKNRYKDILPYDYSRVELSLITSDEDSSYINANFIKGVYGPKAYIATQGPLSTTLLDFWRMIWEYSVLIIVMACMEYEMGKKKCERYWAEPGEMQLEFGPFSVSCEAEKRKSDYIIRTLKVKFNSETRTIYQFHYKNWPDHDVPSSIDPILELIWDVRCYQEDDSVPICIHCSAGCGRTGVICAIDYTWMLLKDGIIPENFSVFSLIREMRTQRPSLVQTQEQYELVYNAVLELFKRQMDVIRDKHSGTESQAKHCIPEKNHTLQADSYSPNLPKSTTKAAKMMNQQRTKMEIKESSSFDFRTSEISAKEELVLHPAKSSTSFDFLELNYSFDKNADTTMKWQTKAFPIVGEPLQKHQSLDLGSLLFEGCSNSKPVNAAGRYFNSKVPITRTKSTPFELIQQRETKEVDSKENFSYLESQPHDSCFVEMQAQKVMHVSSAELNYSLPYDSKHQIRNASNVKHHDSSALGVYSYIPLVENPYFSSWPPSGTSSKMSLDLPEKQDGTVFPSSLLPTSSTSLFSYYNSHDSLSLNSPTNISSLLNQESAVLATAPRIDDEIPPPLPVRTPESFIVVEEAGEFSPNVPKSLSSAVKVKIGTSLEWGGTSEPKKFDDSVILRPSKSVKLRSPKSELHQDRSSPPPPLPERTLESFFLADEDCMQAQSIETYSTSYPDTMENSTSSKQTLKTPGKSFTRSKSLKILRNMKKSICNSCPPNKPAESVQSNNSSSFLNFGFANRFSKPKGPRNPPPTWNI
In words: Inhibition of LYP (unknown origin) using DiFMUP substrate incubated for 2 hrs. In a few lines:
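LYP preincubated with inhibitor for 0, 30, 60 and 120 min before activity was read, without added zinc. IC50 came from the dose-response after the 2 h incubation.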

Assay [2] concerns the target T2, Tyrosine-protein phosphatase non-receptor type 22 (Homo sapiens) (UniProt Q9Y2R2).
T2 sequence (whole entry): T1 sequence (Q9Y2R2 whole entry)
In words: Inhibition of LYP (unknown origin) at 20 to 100 uM incubated for 30 mins at 25 degC before addition of DiFMUP substrate.

Assay [3] has as its target T2, Tyrosine-protein phosphatase non-receptor type 22 (Homo sapiens). In words: Protection against 40 uM zinc-acetate-induced inhibition of LYP (unknown origin) at 80 uM incubated for 30 mins at 25 degC before addition of DiFMUP substrate.
Assay [4] has the same target. In words: Inhibition of LYP (unknown origin) incubated for 30 mins at 25 degC before addition of DiFMUP substrate in presence of 5 uM zinc acetate. Particulars: TDE = time-dependent effect. In a few lines:
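Fragment screen and follow-up dose-response run with 5 μM zinc acetate added to the LYP assay, alongside a parallel series without zinc.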

In assay [5] the target is T3, Tyrosine-protein phosphatase non-receptor type 1 (Homo sapiens) (UniProt P18031).
T3 sequence (whole entry): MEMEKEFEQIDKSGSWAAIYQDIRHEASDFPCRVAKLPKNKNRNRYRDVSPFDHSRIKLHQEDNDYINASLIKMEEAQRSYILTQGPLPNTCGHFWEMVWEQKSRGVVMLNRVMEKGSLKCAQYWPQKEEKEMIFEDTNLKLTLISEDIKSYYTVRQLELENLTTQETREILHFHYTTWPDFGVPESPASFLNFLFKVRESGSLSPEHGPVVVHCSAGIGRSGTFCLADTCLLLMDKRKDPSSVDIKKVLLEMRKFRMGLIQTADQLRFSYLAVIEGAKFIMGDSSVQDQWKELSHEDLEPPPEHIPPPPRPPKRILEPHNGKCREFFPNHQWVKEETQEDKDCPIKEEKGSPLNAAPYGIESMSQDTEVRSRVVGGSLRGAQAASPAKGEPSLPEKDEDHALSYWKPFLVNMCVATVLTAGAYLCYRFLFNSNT
Kind of assay: Inhibition of PTP1B (unknown origin).

Assay [6] addresses T4, Receptor-type tyrosine-protein phosphatase C (Homo sapiens) (UniProt P08575).
T4 sequence (whole entry): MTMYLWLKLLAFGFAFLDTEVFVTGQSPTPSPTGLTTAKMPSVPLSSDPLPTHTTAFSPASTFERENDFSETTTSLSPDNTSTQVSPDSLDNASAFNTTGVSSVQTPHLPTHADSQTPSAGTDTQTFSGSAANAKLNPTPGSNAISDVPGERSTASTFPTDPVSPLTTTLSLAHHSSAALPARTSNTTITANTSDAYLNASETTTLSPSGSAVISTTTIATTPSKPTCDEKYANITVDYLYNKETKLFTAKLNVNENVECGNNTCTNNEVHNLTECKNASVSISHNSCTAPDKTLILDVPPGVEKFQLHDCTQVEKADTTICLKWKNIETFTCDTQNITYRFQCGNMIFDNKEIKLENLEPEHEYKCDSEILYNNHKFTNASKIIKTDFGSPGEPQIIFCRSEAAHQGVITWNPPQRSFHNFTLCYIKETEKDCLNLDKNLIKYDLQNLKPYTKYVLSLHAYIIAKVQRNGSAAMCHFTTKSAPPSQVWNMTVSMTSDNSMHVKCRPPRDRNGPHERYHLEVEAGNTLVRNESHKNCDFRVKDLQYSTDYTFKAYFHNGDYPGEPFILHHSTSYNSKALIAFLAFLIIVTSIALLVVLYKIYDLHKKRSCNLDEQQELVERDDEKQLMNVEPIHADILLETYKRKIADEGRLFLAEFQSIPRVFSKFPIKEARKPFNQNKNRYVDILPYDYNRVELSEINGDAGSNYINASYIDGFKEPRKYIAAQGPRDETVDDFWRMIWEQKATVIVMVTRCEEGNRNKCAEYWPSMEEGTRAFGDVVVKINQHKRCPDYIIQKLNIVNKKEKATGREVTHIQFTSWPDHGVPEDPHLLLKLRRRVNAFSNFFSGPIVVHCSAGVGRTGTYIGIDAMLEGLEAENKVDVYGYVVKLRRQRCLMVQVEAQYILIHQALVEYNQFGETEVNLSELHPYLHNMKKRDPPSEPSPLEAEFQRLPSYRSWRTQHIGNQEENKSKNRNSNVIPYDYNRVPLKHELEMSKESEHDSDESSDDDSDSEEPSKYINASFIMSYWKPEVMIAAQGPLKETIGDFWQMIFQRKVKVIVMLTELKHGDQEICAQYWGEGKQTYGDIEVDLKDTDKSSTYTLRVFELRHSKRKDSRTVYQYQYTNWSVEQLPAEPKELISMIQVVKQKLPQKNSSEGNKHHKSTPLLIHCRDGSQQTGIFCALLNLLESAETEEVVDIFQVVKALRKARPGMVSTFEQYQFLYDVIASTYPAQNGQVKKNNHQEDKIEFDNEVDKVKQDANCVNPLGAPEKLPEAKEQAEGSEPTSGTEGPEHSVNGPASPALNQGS
Kind of assay: Inhibition of CD45 (unknown origin).

Assay [7] can be described thus: Inhibition of YopH (unknown origin).

Data on six compounds can be found in ChEMBL document CHEMBL3351733, “Inhibition of the lymphoid tyrosine phosphatase: the effect of zinc(II) ions and chelating ligand fragments on enzymatic activity” (Bioorg Med Chem Lett, 2014).

The structures appear in SMILES notation. Calls of active or inactive are those of the source. No cut-off for these calls is given here.

The term IC50 denotes the concentration at which inhibition is half-maximal. Read a low IC50 as higher potency. The compound `O=C1C=C(O)C(=O)c2ccccc21` [LAWSONE] displayed a concentration for half-maximal inhibition (IC50) in assay [1] of 5.6 µM.
As for `Oc1ccc(Cl)c2cccnc12`, the inhibition entry in assay [2] is “inactive”. Further, in assay [3], the outcome was Active.
For `O=C(O)c1cccc(C(=O)O)n1`, in assay [2], the inhibition result is “inactive”. Further, the outcome in assay [3] was Active.
For `c1ccc(CNCc2ccccn2)nc1`, the inhibition entry in assay [2] is “inactive”. In addition, the outcome in assay [3] was Active.
Turning to `Oc1ccc2ccccc2c1O`, the inhibition result in assay [4] was “tde”. The inhibition entry in assay [5], in assay [6] and in assay [7] was “Active” throughout. The compound further registered an IC50 in assay [1] of 2.52 µM.
In assay [1], `O=C1C=Cc2ccccc2C1=O` [1,2-NAPHTHOQUINONE] displayed a half-maximal inhibitory concentration (IC50) of 1.1 µM.
